Active and inactive are the calls of the source.
Columns and labels:
HCT-116 [1] = test: Anticancer activity against human HCT-116 cells assessed as inhibition of cell viability incubated for 16 hrs by MTT assay; type: functional, cell-based; settings: HCT-116, 16 h
[2] = Cytotoxicity against HEK293 cells assessed as reduction in cell viability incubated for 16 hrs by MTT assay; type: toxicity, cell-based; settings: human
HCT-116 [3] = test: Induction of mitochondrial fission in human HCT-116 cells assessed as increase in DRP1 phosphorylation at S616 at 1 uM preincubated with NAC for 1 hr followed by compound addition and measured after 16 hrs by immunoblotting analysis; type: functional, cell-based
In short: (§1)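 Immunoblot of p-DRP1 S616 and p-DRP1 S637 in HCT116 cells pretreated 1 h with or without 5 mM NAC, then 1 μM compound 16 h.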

HCT-116 [4] = test: Induction of ROS production in human HCT-116 cells assessed as altered mitochondrial architecture at 1 uM pretreated with NAC for 1 hr followed by compound addition and measured after 16 hrs by MitoTracker Deep Red staining based confocal microscopy analysis; type: functional, cell-based
In short: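 HCT116 cells pretreated 1 h with or without 5 mM NAC, then 1 μM compound 16 h; MitoTracker Deep Red FM staining 30 min; confocal imaging of mitochondrial morphology with quantification.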

HCT-116 [5] = test: Induction of apoptosis in human HCT-116 cells assessed as increase in JNK1 phosphorylation at 1 uM preincubated with selonsertib for 1 hr followed by compound addition and measured after 16 hrs by immunoblotting analysis; type: functional, cell-based
In short: (§2)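 Immunoblot of p-JNK, p-p38 and p38 in HCT116 cells pretreated 1 h with or without 50 μM selonsertib before compound treatment; β-actin loading control.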

HCT-116 [6] = test: Induction of mitochondrial fission in human HCT-116 cells assessed as decrease in DRP1 phosphorylation at S637 at 0.5 to 1 uM by immunoblotting analysis; type: functional, cell-based; settings: dose 0.5-1 µM, time 8-24 hrs, TDE = time-dependent effect
In short: (§3)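 Immunoblot in HCT116 cells: p-DRP1 S616, p-DRP1 S637, DRP1, Mitofusin1, Mitofusin2 and MFF over time (0, 8, 16, 24 h); p-DRP1 S616, S637, DRP1, Mitofusin1 and OPA at 0.5 and 1 μM. β-Actin loading control.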

HCT-116 [7] = test: Induction of ROS generation in mitochondria of human HCT-116 cells at 1 uM preincubated with MitoTEMPO for 1 hr followed by compound addition and measured after 16 hrs by MitoSOX Red staining based confocal microscope analysis; type: functional, cell-based
In short: (§4)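 HCT116 cells pretreated 1 h with 10 μM MitoTEMPO, then compound 1 μM for 16 h. Mitochondrial superoxide by MitoSOX Red confocal imaging, intensity quantified; cytotoxicity by LIVE/DEAD kit (Calcein-AM live, EthD-1 dead), percentage dead cells quantified.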

HCT-116 [8] = test: Induction of mitochondrial fission in human HCT-116 cells assessed as decrease in DRP1 phosphorylation at S637 at 1 uM preincubated with NAC for 1 hr followed by compound addition and measured after 16 hrs by immunoblotting analysis; type: functional, cell-based; in short: as §1
HCT-116 [9] = test: Induction of ROS production in human HCT-116 cells assessed as deterioration of mitochondrial length and area at 1 uM incubated for 16 hrs in presence of CellLight Mitochondria-GFP by confocal microscopy analysis; type: functional, cell-based
In short: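 HCT116 cells transfected with CellLight Mitochondria-GFP, treated 1 μM for 16 h; confocal images quantified for mitochondrial length and area.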

HCT-116 [10] = test: Induction of mitochondrial fission in human HCT-116 cells assessed as appearance of mitochondrial puncta at 1 uM incubated for 14 hrs by Mitotracker Red staining based time-lapse microscopy analysis; type: functional, cell-based
In short: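 Time-lapse microscopy with MitoTracker Red over 14 h of treatment in HCT116 cells; size of mitochondrial puncta measured as fission read-out.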

HCT-116 [11] = test: Induction of mitochondrial fission in human HCT-116 cells assessed as decrease in DRP1 phosphorylation at S637 after 8 to 24 hrs by immunoblotting analysis; type: functional, cell-based; settings: dose 0.5-1 µM, time 8-24 hrs; in short: as §3
HCT-116 [12] = test: Induction of apoptosis in human HCT-116 cells assessed as decrease in cleavage of PARP at 1 uM pretreated with NAC for 1 hr followed by compound addition and measured after 16 hrs by immunoblotting analysis; type: functional, cell-based
In short: (§5)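 HCT116 cells pretreated 1 h with 5 mM NAC, then 1 μM compound 16 h; immunoblot for cleaved caspase 3 and PARP1, β-actin loading control.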

HCT-116 [13] = test: Induction of apoptosis in human HCT-116 cells assessed as decrease in cleavage of PARP at 1 uM preincubated for 16 hrs followed by Mdivi1 addition and measured after 8 hrs by immunoblotting analysis; type: functional, cell-based
In short: (§6)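 HCT116 cells treated 1 μM for 16 h, post-treated with 25 μM Mdivi-1 for 8 h; immunoblot for cleaved caspase 3 and PARP1, β-actin loading control.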

HCT-116 [14] = test: Induction of mitochondrial fusion in human HCT-116 cells assessed as change in MFF level at 0.5 to 1 uM incubated for 8 to 24 hrs by immunoblotting analysis; type: functional, cell-based; settings: dose 0.5-1 µM, time 8-24 hrs; in short: as §3
HCT-116 [15] = test: Induction of apoptosis in human HCT-116 cells assessed as number of dead cells at 1 uM preincubated with selonsertib for 1 hr followed by compound addition and measured after 16 hrs by Calcein-AM/EthD-1 staining based confocal microscope analysis; type: functional, cell-based
HCT-116 [16] = test: Induction of ROS generation in mitochondria of human HCT-116 cells assessed as number of dead cells at 1 uM preincubated with MitoTEMPO for 1 hr followed by compound addition and measured after 16 hrs by Calcein-AM/EthD-1 staining based confocal microscope analysis; type: functional, cell-based; in short: as §4
HCT-116 [17] = test: Induction of mitochondrial membrane potential loss in human HCT-116 cells at 1 uM preincubated for 16 hrs followed by Mdivi1 addition and measured after 8 hrs by MitoTracker Deep Red staining based confocal microscopy analysis; type: functional, cell-based
In short: (§7)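 HCT116 cells treated 1 μM for 16 h; DRP1 inhibited with 25 μM Mdivi-1 for 8 h. Staining 30 min with CellROX Red FM, MitoTracker Deep Red FM and LIVE/DEAD reagents; confocal imaging; mean fluorescence intensity from five fields.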

HCT-116 [18] = test: Induction of mitochondrial fusion in human HCT-116 cells assessed as change in OPA1 level at 0.5 to 1 uM incubated for 8 to 24 hrs by immunoblotting analysis; type: functional, cell-based; settings: dose 0.5-1 µM, time 8-24 hrs; in short: as §3
HCT-116 [19] = test: Induction of apoptosis in human HCT-116 cells assessed as decrease in cleavage of caspase 3 at 1 uM pretreated with NAC for 1 hr followed by compound addition and measured after 16 hrs by immunoblotting analysis; type: functional, cell-based; in short: as §5
HCT-116 [20] = test: Induction of apoptosis in human HCT-116 cells assessed as decrease in cleavage of caspase 3 at 1 uM preincubated for 16 hrs followed by Mdivi1 addition and measured after 8 hrs by immunoblotting analysis; type: functional, cell-based; in short: as §6
HCT-116 [21] = test: Induction of apoptosis in human HCT-116 cells assessed as increase in p-38 phosphorylation at 1 uM preincubated with selonsertib for 1 hr followed by compound addition and measured after 16 hrs by immunoblotting analysis; type: functional, cell-based; in short: as §2
HCT-116 [22] = test: Induction of mitochondrial fission in human HCT-116 cells assessed as increase in DRP1 phosphorylation at S616 after 8 to 24 hrs by immunoblotting analysis; type: functional, cell-based; settings: dose 0.5-1 µM, time 8-24 hrs; in short: as §3
HCT-116 [23] = test: Induction of ROS generation in human HCT-116 cells incubated for 16 hrs by CellROX Red staining based confocal microscope analysis; type: functional, cell-based; settings: dose 0.5-1 µM
In short: (§8)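 HCT116 cells treated 16 h with compound (0.5 or 1 μM where dosed); stained 30 min with MitoTracker Deep Red FM (membrane potential) or CellROX Red FM (ROS); confocal imaging; mean fluorescence intensity quantified from five fields.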

HCT-116 [24] = test: Induction of apoptosis in human HCT-116 cells assessed as increase in p-38 phosphorylation at 1 uM incubated for 16 hrs by immunoblotting analysis; type: functional, cell-based
In short: (§9)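 Immunoblot of p-JNK, JNK, p-p38 and p38 in HCT116 cells after 1 μM compound for 16 h; β-actin loading control.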

HCT-116 [25] = test: Induction of ROS generation in mitochondria of human HCT-116 cells transfected with mito-GFP at 1 uM incubated for 16 hrs by CellROX Red staining based confocal microscope analysis; type: functional, cell-based
In short: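 HCT116 cells transfected with CellLight Mitochondria-GFP, treated 1 μM for 16 h, stained with CellROX Red FM 30 min; confocal imaging; colocalization of GFP and CellROX Red intensities quantified.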

HCT-116 [26] = test: Induction of mitochondrial fission in human HCT-116 cells assessed as increase in DRP1 phosphorylation at S616 at 0.5 to 1 uM by immunoblotting analysis; type: functional, cell-based; settings: dose 0.5-1 µM, time 8-24 hrs, TDE = time-dependent effect; in short: as §3
HCT-116 [27] = test: Induction of apoptosis in human HCT-116 cells assessed as number of dead cells at 1 uM preincubated for 16 hrs followed by Mdivi1 addition and measured after 8 hrs by Calcein-AM/EthD-1 staining based confocal microscope analysis; type: functional, cell-based; in short: as §7
HCT-116 [28] = test: Induction of apoptosis in human HCT-116 cells assessed as increase in JNK phosphorylation at 1 uM incubated for 16 hrs by immunoblotting analysis; type: functional, cell-based; in short: as §9
HCT-116 [29] = test: Induction of mitochondrial fusion in human HCT-116 cells assessed as change in Mitofusin level at 0.5 to 1 uM incubated for 8 to 24 hrs by immunoblotting analysis; type: functional, cell-based; settings: dose 0.5-1 µM, time 8-24 hrs; in short: as §3
HCT-116 [30] = test: Induction of apoptosis in human HCT-116 cells assessed as increase in JNK1 phosphorylation at 1 uM preincubated with NAC for 1 hr followed by compound addition and measured after 16 hrs by immunoblotting analysis; type: functional, cell-based
In short: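 Immunoblot of p-JNK and JNK in HCT116 cells pretreated 1 h with or without 5 mM NAC before compound treatment; β-actin loading control.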

HCT-116 [31] = test: Induction of ROS generation in human HCT-116 cells at 1 uM preincubated for 16 hrs followed by Mdivi1 addition for 8 hrs by CellROX Red staining based confocal microscopy analysis; type: functional, cell-based
HCT-116 [32] = test: Induction of mitochondrial membrane potential loss in human HCT-116 cells incubated for 16 hrs by mitotracker red staining based confocal microscope analysis; type: functional, cell-based; settings: dose 0.5-1 µM; in short: as §8

C/C=C/C/C(C)=C\[C@H]1C/C=C/C=C/C[C@H](C)/C=C(\C)[C@@H](OC)C[C@@H](O)C[C@@H](O)CC(=O)O1
0.1 µM: IC50 (HCT-116 [1])
20.8 µM: IC50 at 16 h [2]

CCCCC[C@H]1C/C=C/C=C/C[C@H](C)/C=C(\C)[C@@H](OC)C/C=C/[C@@H](O)CC(=O)O1
8.1 µM: IC50 (HCT-116 [1])
14.3 µM: IC50 at 16 h [2]

C/C=C/C/C(C)=C\[C@H]1C/C=C/C=C/C[C@H](C)/C=C(\C)[C@@H](OC)C/C=C/CCC(=O)O1
15.6 µM: IC50 (HCT-116 [1])
15.2 µM: IC50 at 16 h [2]

C/C=C/C/C(C)=C\[C@H]1C/C=C/C=C/CC/C=C(\C)[C@@H](OC)C/C=C/[C@@H](O)CC(=O)O1
6.8 µM: IC50 (HCT-116 [1])
12.5 µM: IC50 at 16 h [2]

CCCC/C(C)=C\[C@H]1C/C=C/C=C/C[C@H](C)/C=C(\C)[C@@H](OC)C/C=C/[C@@H](O)CC(=O)O1
11.3 µM: IC50 at 16 h [2]
8.1 µM: IC50 (HCT-116 [1])

C/C=C/C/C(C)=C\[C@H]1C/C=C/C=C/C[C@H](C)/C=C(\C)[C@@H](OC)CCC[C@@H](O)CC(=O)O1
inactive: Activity (HCT-116 [3]) | Activity (HCT-116 [4]) | Activity (HCT-116 [5]) | Activity (HCT-116 [7]) | Activity (HCT-116 [8]) | Activity (HCT-116 [13]) | Activity (HCT-116 [14]) | Activity (HCT-116 [15]) | Activity (HCT-116 [16]) | Activity (HCT-116 [17]) | Activity (HCT-116 [18]) | Activity (HCT-116 [20]) | Activity (HCT-116 [21]) | Activity (HCT-116 [27]) | Activity (HCT-116 [29]) | Activity (HCT-116 [30]) | Activity (HCT-116 [31])
0.1 µM: IC50 (HCT-116 [1])
23.7 µM: IC50 at 16 h [2]
active: Activity (HCT-116 [6]) Tde | Activity (HCT-116 [9]) | Activity (HCT-116 [10]) | Activity (HCT-116 [11]) Dose-Dependent Effect | Activity (HCT-116 [12]) | Activity (HCT-116 [19]) | Activity (HCT-116 [22]) Dose-Dependent Effect | Activity (HCT-116 [23]) Dose-Dependent Effect | Activity (HCT-116 [24]) | Activity (HCT-116 [25]) | Activity (HCT-116 [26]) Tde | Activity (HCT-116 [28]) | Activity (HCT-116 [32]) Dose-Dependent Effect

From ChEMBL document CHEMBL5634186, “Structure-Activity Relationship Study of Biselyngbyolide B Reveals Mitochondrial Fission-Induced Cytotoxicity in Cancer” (ACS Med Chem Lett, 2024)
